Experiments:
Chlamydia trachomatis [1] = test: Antimicrobial activity against Chlamydia trachomatis serovar LGV-L2 infected in human HeLa cells assessed as concentration require to reduce relative inclusion forming units by 95% after 48 hrs; type: functional
Outline: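 HeLa cells infected with LGV-L2 at MOI 0.1-0.5; compounds added at 1 hpi, tested at 2.5 µM then 5 or 10 µM or 1, 0.5, 0.25, 0.1 µM; after ~48 h, osmotic lysis, SPG restored, 10-fold dilutions reinfect fresh HeLa; IFUs counted by automated imaging versus DMSO; Reinfect95 = lowest concentration consistently giving 95% IFU reduction; ≥2 experiments in triplicate.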

[2] = Cytotoxicity against human HeLa cells assessed as cell viability at 10 uM after 48 hrs by resazurin assay relative to control; type: cell-based; settings: read-out: Activity
Outline: (§1)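 Uninfected HeLa seeded in RPMI, next day switched to colorless DMEM with 10% FBS, 2 mM glutamine; compounds added in triplicate, 48 h at 37 °C; resazurin added, 3 h at 37 °C dark; fluorescence ex 535/em 595 nm; cell-free wells with compound check direct resazurin reduction; mean of three experiments in triplicate, SD over nine replicates.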

[3] = Cytotoxicity against human HeLa cells assessed as cell viability at 25 uM after 48 hrs by resazurin assay relative to control; type: cell-based; settings: read-out: Activity; outline: as §1
Chlamydia trachomatis [4] = test: Antimicrobial activity against Chlamydia trachomatis serovar LGV-L2 infected in human HeLa cells assessed as decrease in relative inclusion forming units measured 44 to 48 hrs post infection by DAPI staining-based assay; type: functional, organism-based
Outline: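 HeLa229 cells infected with serovar LGV-L2 at MOI 0.3; compounds in DMSO added at 1 hpi as 8-step halving dilutions from 2 to 0.0156 µM; after 44-48 h, osmotic lysis with cold water, SPG restored, lysate 10-fold serially diluted onto fresh HeLa; after 44-48 h, methanol-fixed, anti-Chlamydia/FITC stained, IFUs counted by automated scanner relative to DMSO; EC50 by nonlinear regression, ≥3 independent experiments.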

Chlamydia trachomatis [5] = test: Antimicrobial activity against Chlamydia trachomatis serovar D infected in human HeLa cells assessed as decrease in relative inclusion forming units measured 44 to 48 hrs post infection by DAPI staining-based assay; type: functional, organism-based

| EC50 (Chlamydia trachomatis [4]) [nM] | EC50 (Chlamydia trachomatis [5]) [nM] | SMILES | Activity (Chlamydia trachomatis [1]) [µM] | viability at 48 h, 10 µM [2] [%] | viability at 48 h, 25 µM [3] [%] |
| --- | --- | --- | --- | --- | --- |
| – | – | O=C(Nc1ccccc1)[C@H]1CSc2c(C3CC3)c(Cc3cccc4ccccc34)cc(=O)n21 | 2.5 | 100 | – |
| – | – | COc1cccc(NC(=O)C2CSc3c(C4CC4)c(Cc4cccc5ccccc45)cc(=O)n32)c1 (stereo not drawn) | 2.5 | 98 | – |
| – | – | CON(C)C(=O)C1CSc2c(C3CC3)c(Cc3cccc4ccccc34)cc(=O)n21 (stereo not drawn) | >10 | 88 | – |
| – | – | O=C(Nc1ccccn1)C1CSc2c(C3CC3)c(Cc3cccc4ccccc34)cc(=O)n21 (stereo not drawn) | 10 | 90 | – |
| – | – | CNC(=O)C1CSc2c(C3CC3)c(Cc3cccc4ccccc34)cc(=O)n21 (stereo not drawn) | 10 | 93 | – |
| – | – | NC(=O)c1ccc(NC(=O)C2CSc3c(C4CC4)c(Cc4cccc5ccccc45)c(N)c(=O)n32)cc1 (stereo not drawn) | >10 | 103 | – |
| 266 | 270 | Cc1ccc(NC(=O)C2CSc3c(C4CC4)c(Cc4ccc(Cl)cc4)c(N)c(=O)n32)cc1 (stereo not drawn) | 2.5 | 101 | 102 |
| – | – | Cc1cccc(Cc2cc(=O)n3c(c2C2CC2)SCC3C(=O)Nc2ccccc2)c1 (stereo not drawn) | 2.5 | 87 | – |
| – | – | Cc1ccc(NC(=O)C2CSc3c(C4CC4)c(Cc4cccc5ccccc45)cc(=O)n32)cc1 (stereo not drawn) | 2.5 | 97 | – |
| – | – | O=C(Nc1nccs1)C1CSc2c(C3CC3)c(Cc3cccc4ccccc34)cc(=O)n21 (stereo not drawn) | 5 | 96 | – |
| – | – | O=C(Nc1cccc(F)c1)C1CSc2c(C3CC3)c(Cc3cccc4ccccc34)cc(=O)n21 (stereo not drawn) | 2.5 | 96 | – |
| – | – | CNC(=O)c1cccc(NC(=O)C2CSc3c(C4CC4)c(Cc4cccc5ccccc45)cc(=O)n32)c1 (stereo not drawn) | 10 | 93 | – |
| 102 | – | Cc1cccc(NC(=O)C2CSc3c(C4CC4)c(Cc4cccc5ccccc45)cc(=O)n32)c1 (stereo not drawn) | 1 | 99 | 100 |
| – | – | Cc1ccc(NC(=O)C2CSc3c(C4CC4)c(Cc4ccc(Cl)cc4)cc(=O)n32)cc1 (stereo not drawn) | 1 | 89 | – |
| – | – | O=C(Nc1ccc(F)cc1)C1CSc2c(C3CC3)c(Cc3cccc4ccccc34)cc(=O)n21 (stereo not drawn) | 2.5 | 98 | – |
| – | – | O=C(C1CSc2c(C3CC3)c(Cc3cccc4ccccc34)cc(=O)n21)N1CCCCC1 (stereo not drawn) | >10 | 86 | – |
| – | – | Nc1c(Cc2cccc3ccccc23)c(C2CC2)c2n(c1=O)C(C(=O)Nc1ccncn1)CS2 (stereo not drawn) | 2.5 | 99 | 88 |
| – | – | O=C(Nc1cccc(Cl)c1)C1CSc2c(C3CC3)c(Cc3cccc4ccccc34)cc(=O)n21 (stereo not drawn) | 2.5 | 100 | – |
| – | – | O=C(Nc1ccccc1)[C@@H]1CSc2c(C3CC3)c(Cc3cccc4ccccc34)c(CN3CCOCC3)c(=O)n21 | 5 | 99 | – |
| – | – | O=C(Nc1ccccc1)C1CSc2c(C3CC3)c(Cc3cccc4ncccc34)cc(=O)n21 (stereo not drawn) | 10 | 91 | – |
| – | – | CN(C(=O)C1CSc2c(C3CC3)c(Cc3cccc4ccccc34)cc(=O)n21)c1ccccc1 (stereo not drawn) | 5 | 96 | – |
| – | – | O=C(Nc1ccccc1)C1CSc2c(C3CC3)c(Cc3ccc(Cl)cc3)cc(=O)n21 (stereo not drawn) | 2.5 | 94 | – |
| – | – | O=C(Nc1cccc(C(F)(F)F)c1)C1CSc2c(C3CC3)c(Cc3cccc4ccccc34)cc(=O)n21 (stereo not drawn) | 2.5 | 95 | – |
| 147 | 124 | Cc1cccc(NC(=O)C2CSc3c(C4CC4)c(Cc4cccc5ccccc45)c(N)c(=O)n32)c1 (stereo not drawn) | 1 | 98 | 97 |
| – | – | O=C(Nc1cccnc1)C1CSc2c(C3CC3)c(Cc3cccc4ccccc34)cc(=O)n21 (stereo not drawn) | 10 | 77 | – |

| EC50 (Chlamydia trachomatis [4]) [nM] | EC50 (Chlamydia trachomatis [5]) [nM] | SMILES | Activity (Chlamydia trachomatis [1]) [µM] | viability at 48 h, 10 µM [2] [%] | viability at 48 h, 25 µM [3] [%] |
| --- | --- | --- | --- | --- | --- |
| – | – | O=C(C1CSc2c(C3CC3)c(Cc3cccc4ccccc34)cc(=O)n21)N1CCOCC1 (stereo not drawn) | >10 | 90 | – |
| 281 | 274 | Cc1ccc(NC(=O)C2CSc3c(C4CC4)c(Cc4cccc(C)c4C)c(N)c(=O)n32)cc1 (stereo not drawn) | 1 | 101 | 102 |
| – | – | O=C(Nc1ccncc1)C1CSc2c(C3CC3)c(Cc3cccc4ccccc34)cc(=O)n21 (stereo not drawn) | 5 | 69 | – |
| – | – | O=C(Nc1ccccc1F)C1CSc2c(C3CC3)c(Cc3cccc4ccccc34)cc(=O)n21 (stereo not drawn) | 2.5 | 96 | – |
| – | – | O=C(O)c1c(Cc2cccc3ccccc23)c(C2CC2)c2n(c1=O)C(C(=O)Nc1ccccc1)CS2 (stereo not drawn) | > 10 | 103 | – |
| – | – | Cc1ccc(NC(=O)C2CSc3c(C4CC4)c(Cc4cccc(C)c4C)cc(=O)n32)cc1 (stereo not drawn) | 1 | 95 | – |
| – | – | O=C(Nc1ccc(Cl)cc1)C1CSc2c(C3CC3)c(Cc3cccc4ccccc34)cc(=O)n21 (stereo not drawn) | 2.5 | 94 | – |
| – | – | Cc1ccc(Cc2cc(=O)n3c(c2C2CC2)SCC3C(=O)Nc2ccccc2)cc1C (stereo not drawn) | 2.5 | 91 | – |
| – | – | NC(=O)c1ccc(NC(=O)C2CSc3c(C4CC4)c(Cc4cccc5ccccc45)cc(=O)n32)cc1 (stereo not drawn) | 2.5 | 98 | – |
| – | – | O=C(Nc1ccncn1)C1CSc2c(C3CC3)c(Cc3cccc4ccccc34)cc(=O)n21 (stereo not drawn) | 2.5 | 92 | – |
| – | – | O=C(Nc1ccccc1)C1CSc2c(C3CC3)c(Cc3ccccc3)cc(=O)n21 (stereo not drawn) | 2.5 | 96 | – |
| 140 | 99 | Cc1ccc(NC(=O)C2CSc3c(C4CC4)c(Cc4cccc5ccccc45)c(N)c(=O)n32)cc1 (stereo not drawn) | 0.25 | 98 | 98 |
| – | – | O=C(Nc1ccccc1)C1CSc2c(C3CC3)c(Cc3cccc(Cl)c3Cl)cc(=O)n21 (stereo not drawn) | 2.5 | 85 | – |
| – | – | COc1ccc(NC(=O)C2CSc3c(C4CC4)c(Cc4cccc5ccccc45)cc(=O)n32)cc1 (stereo not drawn) | 2.5 | 100 | – |
| – | – | COc1ccc(Cc2cc(=O)n3c(c2C2CC2)SCC3C(=O)Nc2ccccc2)cc1 (stereo not drawn) | 2.5 | 103 | – |
| – | – | O=C(Nc1ccccc1)C1CSc2c(C3CC3)c(Cc3cccc4ccccc34)cc(=O)n21 (racemic) | 2.5 | 100 | – |
| – | – | Cc1cccc(Cc2cc(=O)n3c(c2C2CC2)SCC3C(=O)Nc2ccccc2)c1C (stereo not drawn) | 2.5 | 91 | – |
| – | – | O=C(NC1CCCCC1)C1CSc2c(C3CC3)c(Cc3cccc4ccccc34)cc(=O)n21 (stereo not drawn) | 10 | 88 | – |
| – | – | Cc1cc(=O)n2c(c1C1CC1)SCC2C(=O)Nc1ccccc1 (stereo not drawn) | 10 | 99 | – |
| – | – | O=C(NCc1ccccc1)C1CSc2c(C3CC3)c(Cc3cccc4ccccc34)cc(=O)n21 (stereo not drawn) | 2.5 | 93 | – |
| – | – | CCc1cccc(NC(=O)C2CSc3c(C4CC4)c(Cc4cccc5ccccc45)cc(=O)n32)c1 (stereo not drawn) | 2.5 | 100 | – |
| – | – | CN1CCN(C(=O)C2CSc3c(C4CC4)c(Cc4cccc5ccccc45)cc(=O)n32)CC1 (stereo not drawn) | >10 | 96 | – |
| – | – | O=C(Nc1ccccc1)[C@@H]1CSc2c(C3CC3)c(Cc3cccc4ccccc34)cc(=O)n21 | 2.5 | 100 | – |
| – | – | NS(=O)(=O)c1ccc(NC(=O)C2CSc3c(C4CC4)c(Cc4cccc5ccccc45)cc(=O)n32)cc1 (stereo not drawn) | 10 | 95 | – |
